Measurements reported in ChEMBL document CHEMBL1926614, “Substituted thiazoles V. synthesis and antitumor activity of novel thiazolo[2,3-b]quinazoline and pyrido[4,3-d]thiazolo[3,2-a]pyrimidine analogues” (2012).

How the values were obtained:
Assay type in all cases: functional
SK-MEL-28 = assay: Growth inhibition of human SK-MEL-28 cells at 10 uM after 48 hrs by coulter counting; settings: SK-MEL-28, 48 h, read-out: GI
Outline: (§1)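 Single-dose primary screen across the full NCI 60-cell-line panel. Stocks were made in DMSO and diluted in PBS to a final DMSO below 1%. Cultures at 6 × 10⁴ cells/ml were run in duplicate wells alongside PBS/DMSO vehicle controls at 37 °C in humidified 5% CO₂. Data were expressed as percent growth of treated cells.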

M14 = assay: Growth inhibition of human M14 cells at 10 uM after 48 hrs by coulter counting; settings: M14, 48 h, read-out: GI; outline: as §1
HL-60(TB) = assay: Growth inhibition of human HL-60(TB) cells at 10 uM after 48 hrs by coulter counting; settings: HL-60, 48 h, read-out: GI
Outline: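 Test compound was dissolved in DMSO and diluted in phosphate-buffered saline to a final DMSO level below 1%. Dilutions were plated in duplicate with cell culture at 6 × 10⁴ cells/ml. Vehicle controls held PBS and DMSO at matching dilutions. Incubation was at 37 °C, humidified, under 5% CO₂. Data were reported as percent growth of treated cells.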

MDA-MB-435 = assay: Growth inhibition of human MDA-MB-435 cells at 10 uM after 48 hrs by coulter counting; settings: MDA-MB-435, 48 h, read-out: GI; outline: as §1
NCI-H226 = assay: Growth inhibition of human NCI-H226 cells at 10 uM after 48 hrs by coulter counting; settings: NCI-H226, 48 h, read-out: GI; outline: as §1
SK-MEL-2 = assay: Growth inhibition of human SK-MEL-2 cells at 10 uM after 48 hrs by coulter counting; settings: SK-MEL-2, 48 h, read-out: GI; outline: as §1
KM12 = assay: Growth inhibition of human KM12 cells at 10 uM after 48 hrs by coulter counting; settings: KM12, 48 h, read-out: GI; outline: as §1
SF-539 = assay: Growth inhibition of human SF539 cells at 10 uM after 48 hrs by coulter counting; settings: SF-539, 48 h, read-out: GI; outline: as §1
ACHN = assay: Growth inhibition of human ACHN cells at 10 uM after 48 hrs by coulter counting; settings: read-out: GI; outline: as §1
NCI-H522 = assay: Growth inhibition of human NCI-H522 cells at 10 uM after 48 hrs by coulter counting; settings: NCI-H522, 48 h, read-out: GI; outline: as §1
UO-31 = assay: Growth inhibition of human UO31 cells at 10 uM after 48 hrs by coulter counting; settings: UO-31, 48 h, read-out: GI
Outline: (§2)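 Single-dose screen in the NCI 60 human tumor cell line panel (nine subpanels). Compounds dissolved in DMSO and diluted in phosphate buffered saline, keeping final DMSO below 1%. Added in duplicate wells to cells at 6 × 10⁴ cells/ml. Controls held PBS and DMSO at matching dilutions. Incubated at 37 °C, humidified, 5% CO₂. Reported as percent growth of treated cells.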

RPMI-8226 = assay: Growth inhibition of human RPMI8226 cells at 10 uM after 48 hrs by coulter counting; settings: RPMI-8226, 48 h, read-out: GI; outline: as §1
DU-145 = assay: Growth inhibition of human DU145 cells at 10 uM after 48 hrs by coulter counting; settings: DU-145, 48 h, read-out: GI; outline: as §1
HCT-116 = assay: Growth inhibition of human HCT116 cells at 10 uM after 48 hrs by coulter counting; settings: HCT-116, 48 h, read-out: GI; outline: as §1
[1] = Growth inhibition of human NCI-322M cells at 10 uM after 48 hrs by coulter counting; settings: read-out: GI; outline: as §1
OVCAR-4 = assay: Growth inhibition of human OVCAR4 cells at 10 uM after 48 hrs by coulter counting; settings: OVCAR-4, 48 h, read-out: GI; outline: as §1
NCI-H460 = assay: Growth inhibition of human NCI-H460 cells at 10 uM after 48 hrs by coulter counting; settings: NCI-H460, 48 h, read-out: GI; outline: as §1
UACC-62 = assay: Growth inhibition of human UACC62 cells at 10 uM after 48 hrs by coulter counting; settings: UACC-62, 48 h, read-out: GI; outline: as §2
IGROV-1 = assay: Growth inhibition of human IGROV1 cells at 10 uM after 48 hrs by coulter counting; settings: IGROV-1, 48 h, read-out: GI; outline: as §1
T47D = assay: Growth inhibition of human T47D cells at 10 uM after 48 hrs by coulter counting; settings: read-out: GI; outline: as §2
SNB-75 = assay: Growth inhibition of human SNB75 cells at 10 uM after 48 hrs by coulter counting; settings: SNB-75, 48 h, read-out: GI; outline: as §1
A498 = assay: Growth inhibition of human A498 cells at 10 uM after 48 hrs by coulter counting; settings: A498, 48 h, read-out: GI; outline: as §1
HCC 2998 = assay: Growth inhibition of human HCC2998 cells at 10 uM after 48 hrs by coulter counting; settings: HCC 2998, 48 h, read-out: GI; outline: as §1
NCI-H23 = assay: Growth inhibition of human NCI-H23 cells at 10 uM after 48 hrs by coulter counting; settings: NCI-H23, 48 h, read-out: GI; outline: as §1
EKVX = assay: Growth inhibition of human EKVX cells at 10 uM after 48 hrs by coulter counting; settings: read-out: GI; outline: as §1
A549 = assay: Growth inhibition of human A549 cells at 10 uM after 48 hrs by coulter counting; settings: A549, 48 h, read-out: GI; outline: as §1
NCI/ADR-RES = assay: Growth inhibition of human NCI/ADR-RES cells at 10 uM after 48 hrs by coulter counting; settings: read-out: GI; outline: as §1
SNB-19 = assay: Growth inhibition of human SNB19 cells at 10 uM after 48 hrs by coulter counting; settings: SNB-19, 48 h, read-out: GI; outline: as §1
CCRF-CEM = assay: Growth inhibition of human CCRF-CEM cells at 10 uM after 48 hrs by coulter counting; settings: read-out: GI; outline: as §1
U-251 = assay: Growth inhibition of human U251 cells at 10 uM after 48 hrs by coulter counting; settings: U-251, 48 h, read-out: GI; outline: as §2
CAKI-1 = assay: Growth inhibition of human Caki1 cells at 10 uM after 48 hrs by coulter counting; settings: CAKI-1, 48 h, read-out: GI; outline: as §1
SK-MEL-5 = assay: Growth inhibition of human SK-MEL-5 cells at 10 uM after 48 hrs by coulter counting; settings: SK-MEL-5, 48 h, read-out: GI; outline: as §1
LOX IMVI = assay: Growth inhibition of human LOXIMVI cells at 10 uM after 48 hrs by coulter counting; settings: read-out: GI; outline: as §1
SF-295 = assay: Growth inhibition of human SF295 cells at 10 uM after 48 hrs by coulter counting; settings: SF-295, 48 h, read-out: GI; outline: as §1
MOLT-4 = assay: Growth inhibition of human MOLT4 cells at 10 uM after 48 hrs by coulter counting; settings: MOLT-4, 48 h, read-out: GI; outline: as §1
HT-29 = assay: Growth inhibition of human HT-29 cells at 10 uM after 48 hrs by coulter counting; settings: HT-29, 48 h, read-out: GI; outline: as §1
UACC-257 = assay: Growth inhibition of human UACC257 cells at 10 uM after 48 hrs by coulter counting; settings: UACC-257, 48 h, read-out: GI; outline: as §2
MCF7 = assay: Growth inhibition of human MCF7 cells at 10 uM after 48 hrs by coulter counting; settings: MCF7, 48 h, read-out: GI; outline: as §1
K562 = assay: Growth inhibition of human K562 cells at 10 uM after 48 hrs by coulter counting; settings: K562, 48 h, read-out: GI; outline: as §1
SF-268 = assay: Growth inhibition of human SF268 cells at 10 uM after 48 hrs by coulter counting; settings: SF-268, 48 h, read-out: GI; outline: as §1
HOP-62 = assay: Growth inhibition of human HOP62 cells at 10 uM after 48 hrs by coulter counting; settings: HOP-62, 48 h, read-out: GI; outline: as §1
BT-549 = assay: Growth inhibition of human BT549 cells at 10 uM after 48 hrs by coulter counting; settings: BT-549, 48 h, read-out: GI; outline: as §1

Which results are given for `COc1ccc(/C=C2\CCCC3=C2N=C2SC=CN2C3c2ccc(OC)cc2)cc1` (configuration not stated)?
inhibition of growth at 10 µM (SK-MEL-28): > 10%; inhibition of growth at 10 µM (M14): 18.8%; inhibition of growth at 10 µM (HL-60(TB)): > 10%; inhibition of growth at 10 µM (MDA-MB-435): 15.4%; inhibition of growth at 10 µM (NCI-H226): 21.6%; inhibition of growth at 10 µM (SK-MEL-2): > 10%; inhibition of growth at 10 µM (KM12): > 10%; inhibition of growth at 10 µM (SF-539): > 10%; inhibition of growth at 10 µM (ACHN): > 10%; inhibition of growth at 10 µM (NCI-H522): > 10%; inhibition of growth at 10 µM (UO-31): 32%; inhibition of growth at 10 µM (RPMI-8226): 21%; inhibition of growth at 10 µM (DU-145): > 10%; inhibition of growth at 10 µM (HCT-116): 17.6%; inhibition of growth at 10 µM [1]: > 10%; inhibition of growth at 10 µM (OVCAR-4): 15.4%; inhibition of growth at 10 µM (NCI-H460): > 10%; inhibition of growth at 10 µM (UACC-62): > 10%; inhibition of growth at 10 µM (IGROV-1): > 10%; inhibition of growth at 10 µM (T47D): > 10%; inhibition of growth at 10 µM (SNB-75): > 10%; inhibition of growth at 10 µM (A498): > 10%; inhibition of growth at 10 µM (HCC 2998): > 10%; inhibition of growth at 10 µM (NCI-H23): > 10%; inhibition of growth at 10 µM (EKVX): 12.5%; inhibition of growth at 10 µM (A549): > 10%; inhibition of growth at 10 µM (NCI/ADR-RES): > 10%; inhibition of growth at 10 µM (SNB-19): > 10%; inhibition of growth at 10 µM (CCRF-CEM): > 10%; inhibition of growth at 10 µM (U-251): > 10%; inhibition of growth at 10 µM (CAKI-1): 11.3%; inhibition of growth at 10 µM (SK-MEL-5): > 10%; inhibition of growth at 10 µM (LOX IMVI): > 10%; inhibition of growth at 10 µM (SF-295): > 10%; inhibition of growth at 10 µM (MOLT-4): 14.4%; inhibition of growth at 10 µM (HT-29): > 10%; inhibition of growth at 10 µM (UACC-257): > 10%; inhibition of growth at 10 µM (MCF7): > 10%; inhibition of growth at 10 µM (K562): > 10%; inhibition of growth at 10 µM (SF-268): > 10%; inhibition of growth at 10 µM (HOP-62): > 10%; inhibition of growth at 10 µM (BT-549): > 10%
